ChEMBL document CHEMBL3817745, “Structure-Activity Relationship for the 4(3H)-Quinazolinone Antibacterials” (J Med Chem, 2016)
Values after ≈ are worked out from the molar mass of the structure shown.

Legend:
Staphylococcus aureus [1] = experiment: Antibacterial activity against mecA-positive multidrug resistant Staphylococcus aureus COL NRS100 incubated for 16 to 20 hrs by microdilution method; type: functional
HepG2 = experiment: Cytotoxicity against human HepG2 cells incubated for 16 hrs by XTT assay; type: cell-based; conditions: HepG2, 16 h
How it was run: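 HepG2 cells were tested with an XTT viability read-out, in triplicate. IC50 was obtained by nonlinear regression.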

Streptococcus pyogenes = experiment: Antibacterial activity against Streptococcus pyogenes ATCC 49399 incubated for 16 to 20 hrs by microdilution method; type: functional
How it was run: (§1)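 CLSI broth microdilution. 2-fold serial dilutions were made in cation-adjusted Mueller–Hinton broth, with 5% lysed horse blood added for Streptococcus strains, in triplicate. Inoculum 5×10^5 CFU/mL. Plates incubated 36 °C for 16–20 h. MIC taken as the lowest concentration visibly inhibiting growth.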

Acinetobacter baumannii = experiment: Antibacterial activity against Acinetobacter baumannii ATCC 17961 incubated for 16 to 20 hrs by microdilution method; type: functional; how it was run: as §1
Bacillus cereus = experiment: Antibacterial activity against Bacillus cereus ATCC 13061 incubated for 16 to 20 hrs by microdilution method; type: functional; how it was run: as §1
Mus musculus [2] = experiment: AUC (0 to last) in ICR mouse peritonitis model infected with methicillin resistant Staphylococcus aureus ATCC 27660 at 10 mg/kg, iv administered as single dose measured up to 8 hrs by UPLC analysis; type: ADME, organism-based; parameters: dose 10 mg/kg, time 0 - last, route intravenous; conditions: in vivo, 8 h
How it was run: (§2)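 Fast PK: female ICR mice (n = 2 per time point) given single tail-vein iv injection at 5, 10 or 20 mg/kg in 25% DMSO/65% propylene glycol/10% water (2.5, 5 or 10 mg/mL); terminal cardiac blood at 5 min, 40 min, 2, 4, 8 h; plasma analysed by UPLC with internal standard calibration.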

Enterococcus faecium = experiment: Antibacterial activity against Enterococcus faecium NCTC 7171 incubated for 16 to 20 hrs by microdilution method; type: functional; how it was run: as §1
Staphylococcus aureus [3] = experiment: Antibacterial activity against mecA-positive methicillin/oxacillin/tetracycline-resistant Staphylococcus aureus ATCC 27660 incubated for 16 to 20 hrs by microdilution method; type: functional
Streptococcus oralis = experiment: Antibacterial activity against Streptococcus oralis ATCC 9811 incubated for 16 to 20 hrs by microdilution method; type: functional; how it was run: as §1
Staphylococcus aureus [4] = experiment: Antibacterial activity against methicillin-susceptible Staphylococcus aureus ATCC 29213 incubated for 16 to 20 hrs by microdilution method; type: functional
Staphylococcus aureus [5] = experiment: […] activity against methicillin-susceptible Staphylococcus aureus ATCC 29213; type: functional; conditions: read-out: MBC99.9
Staphylococcus aureus [6] = experiment: Antibacterial activity against methicillin resistant Staphylococcus aureus ATCC 27660 infected in ICR mouse model of peritonitis assessed as mouse survival at 5 mg/kg, iv administered at 30 mins and 4.5 hrs post infection measured for 48 hrs relative to control; type: functional
Pseudomonas aeruginosa = experiment: Antibacterial activity against Pseudomonas aeruginosa […] incubated for 16 to 20 hrs by microdilution method; type: functional; how it was run: as §1
Escherichia coli = experiment: Antibacterial activity against Escherichia coli ATCC 25922 incubated for 16 to 20 hrs by microdilution method; type: functional; how it was run: as §1
Klebsiella aerogenes = experiment: Antibacterial activity against Enterobacter aerogenes ATCC 35029 incubated for 16 to 20 hrs by microdilution method; type: functional; how it was run: as §1
Staphylococcus aureus [7] = experiment: Antibacterial activity against methicillin-resistant Staphylococcus aureus NRS70 incubated for 16 to 20 hrs by microdilution method; type: functional
Staphylococcus aureus [8] = experiment: Antibacterial activity against vancomycin/methicillin-resistant Staphylococcus aureus VRS1 clinical isolate incubated for 16 to 20 hrs by microdilution method; type: functional
Klebsiella pneumoniae = experiment: Antibacterial activity against Klebsiella pneumoniae ATCC 700603 incubated for 16 to 20 hrs by microdilution method; type: functional; how it was run: as §1
[9] = Hemolytic activity against human RBC at 64 ug/ml relative to control; type: ADME, cell-based, Erythrocyte; conditions: erythrocyte
How it was run: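 Hemolysis was measured at a fixed 64 μg/mL on a 10% red-cell suspension from heparinized human blood. Triton-X served as the positive control, and results are given as percent hemolysis.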

Staphylococcus aureus [10] = experiment: Antibacterial activity against mecA-positive multidrug resistant Staphylococcus aureus NRS120 incubated for 16 to 20 hrs by microdilution method; type: functional
Staphylococcus aureus [11] = experiment: […] activity against multidrug resistant Staphylococcus aureus ATCC 27660; type: functional; conditions: read-out: MBC99.9
[12] = test system: Staphylococcus epidermidis; experiment: Antibacterial activity against Staphylococcus epidermidis ATCC 35547 incubated for 16 to 20 hrs by microdilution method; type: functional; how it was run: as §1
[13] = Protein binding in human plasma at 20 uM after 2 hrs by UPLC based equilibrium dialysis method; type: ADME, cell-free
How it was run: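 Human plasma was tested by rapid equilibrium dialysis at a final compound concentration of 20 μM. Dialysis ran 2 h at 37 °C on an orbital shaker. Samples were quenched in acetonitrile with internal standard and quantified by UPLC with MRM detection. Triplicate, each measured in duplicate.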

Enterococcus faecalis [14] = experiment: Antibacterial activity against vancomycin-resistant Enterococcus faecalis 99 clinical isolate incubated for 16 to 20 hrs by microdilution method; type: functional
Staphylococcus aureus [15] = experiment: Antibacterial activity against mecA-positive multidrug resistant Staphylococcus aureus NRS119 incubated for 16 to 20 hrs by microdilution method; type: functional
Bacillus licheniformis = experiment: Antibacterial activity against Bacillus licheniformis ATCC 12759 incubated for 16 to 20 hrs by microdilution method; type: functional; how it was run: as §1
Staphylococcus aureus [16] = experiment: […] activity against methicillin-resistant Staphylococcus aureus NRS70; type: functional; conditions: read-out: MBC99.9
Staphylococcus aureus [17] = experiment: Bactericidal activity against methicillin-susceptible Staphylococcus aureus ATCC 29213 assessed as bacterial count at >=1 ug/ml (reference value: 1x10^6 CFU/ml); type: functional
Enterococcus faecalis [18] = experiment: Antibacterial activity against methicillin-susceptible Enterococcus faecalis ATCC 29212 incubated for 16 to 20 hrs by microdilution method; type: functional; how it was run: as §1
[19] = Drug level in uninfected thighs of ICR mouse neutropenic thigh model of methicillin-resistant Staphylococcus aureus NRS70 infection at 20 mg/kg, sc tid administered every 8 hrs starting from 1 hr post infection and measured 7 hrs post last dose by UPLC analysis; type: ADME, organism-based; conditions: read-out: Drug uptake
How it was run: (§3)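 Neutropenic thigh model (cyclophosphamide 200 mg/kg ip, NRS70 im), sc doses at 1, 9 and 17 h; at 24 h cardiac blood and uninfected thigh taken (n = 8 per group); thigh homogenate supernatant and plasma acetonitrile-quenched with internal standard, analysed by UPLC with MRM detection.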

Mus musculus [20] = experiment: AUC (0 to last) in ICR mouse peritonitis model infected with methicillin resistant Staphylococcus aureus ATCC 27660 at 10 mg/kg, po administered as single dose through gavage measured after 30 hrs by UPLC analysis; type: ADME, organism-based; parameters: dose 10 mg/kg, time 0 - last, route oral; conditions: in vivo, 30 h
How it was run: (§4)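 Female ICR mice, single 10 mg/kg oral gavage in 25% DMSO/55% propylene glycol/20% PBS (2.5 mg/mL); n = 3 per time point; terminal blood 0.5–30 h; plasma protein-precipitated with acetonitrile containing internal standard, quantified by UPLC-UV or MRM against mouse-plasma calibration curve (0–50 μg/mL).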

Mus musculus [21] = experiment: Tmax in ICR mouse peritonitis model infected with methicillin resistant Staphylococcus aureus ATCC 27660 at 10 mg/kg, po administered as single dose through gavage by UPLC analysis; type: ADME, organism-based; conditions: in vivo; how it was run: as §4
[22] = Solubility of compound in water; type: physicochemical; conditions: buffer
Mus musculus [23] = experiment: Cmax in ICR mouse peritonitis model infected with methicillin resistant Staphylococcus aureus ATCC 27660 at 10 mg/kg, po administered as single dose through gavage measured at 0.5 hrs post dose by UPLC analysis; type: ADME, organism-based; parameters: dose 10 mg/kg, route oral; conditions: in vivo; how it was run: as §4
Mus musculus [24] = experiment: T>MIC in ICR mouse at 10 mg/kg, po administered as single dose through gavage by UPLC analysis
Mus musculus [25] = experiment: Volume of distribution in ICR mouse peritonitis model infected with methicillin resistant Staphylococcus aureus ATCC 27660 at 10 mg/kg, iv administered as single dose measured up to 24 hrs by UPLC analysis; type: ADME, organism-based; conditions: in vivo, 24 h
Mus musculus [26] = experiment: Oral bioavailability in ICR mouse peritonitis model infected with methicillin resistant Staphylococcus aureus ATCC 27660 at 10 mg/kg administered as single dose through gavage by UPLC analysis; type: ADME, organism-based; conditions: in vivo; how it was run: as §4
[27] = Plasma concentration in ICR mouse neutropenic thigh model of methicillin-resistant Staphylococcus aureus NRS70 infection at 20 mg/kg, sc tid administered every 8 hrs starting from 1 hr post infection and measured 7 hrs post last dose by UPLC analysis; type: ADME, organism-based; how it was run: as §3
Mus musculus [28] = experiment: Clearance in ICR mouse peritonitis model infected with methicillin resistant Staphylococcus aureus ATCC 27660 at 10 mg/kg, iv administered as single dose measured up to 8 hrs by UPLC analysis relative to hepatic blood flow; type: ADME, organism-based; conditions: in vivo; how it was run: as §2
Mus musculus [29] = experiment: AUC (0 to infinity) in ICR mouse peritonitis model infected with methicillin resistant Staphylococcus aureus ATCC 27660 at 10 mg/kg, iv administered as single dose by UPLC analysis; type: ADME, organism-based; parameters: dose 10 mg/kg, time infinity, route intravenous; conditions: in vivo
Mus musculus [30] = experiment: Terminal half life in ICR mouse peritonitis model infected with methicillin resistant Staphylococcus aureus ATCC 27660 at 10 mg/kg, iv administered as single dose by UPLC analysis; type: ADME, organism-based; conditions: in vivo
Mus musculus [31] = experiment: AUC (0 to infinity) in ICR mouse peritonitis model infected with methicillin resistant Staphylococcus aureus ATCC 27660 at 10 mg/kg, po administered as single dose through gavage by UPLC analysis; type: ADME, organism-based; parameters: dose 10 mg/kg, route oral, time infinity; conditions: in vivo; how it was run: as §4
Mus musculus [32] = experiment: Terminal half life in ICR mouse peritonitis model infected with methicillin resistant Staphylococcus aureus ATCC 27660 at 10 mg/kg, po administered as single dose through gavage by UPLC analysis; type: ADME, organism-based; conditions: in vivo; how it was run: as §4
Mus musculus [33] = experiment: T>MIC in ICR mouse at 10 mg/kg, iv administered as single dose by UPLC analysis

Molecule C#Cc1ccc(/C=C/c2nc3ccccc3c(=O)n2-c2cccc(C(=O)O)c2)cc1 has an MIC (Staphylococcus aureus [1]) of 0.25 µg/mL (≈ 0.637 µM), an IC50 (HepG2) of 82 µg/mL (≈ 209 µM) and an MIC (Streptococcus pyogenes) of 128 µg/mL (≈ 326 µM). The MIC (Acinetobacter baumannii) was at least 16 µg/mL, the MIC (Bacillus cereus) was 128 µg/mL (≈ 326 µM) and the AUClast (Mus musculus [2]) was 1540 µg·min/mL. The MIC (Enterococcus faecium) was over 128 µg/mL, the MIC (Staphylococcus aureus [3]) was 0.06 µg/mL (≈ 0.153 µM) and the MIC (Streptococcus oralis) was 128 µg/mL (≈ 326 µM). The MIC (Staphylococcus aureus [4]) was 0.03 µg/mL (≈ 0.0764 µM), the MBC (Staphylococcus aureus [5]) was 0.125 µg/mL (≈ 0.319 µM) and the Efficacy (Staphylococcus aureus [6]) was over 50%. For the same molecule, the MIC (Pseudomonas aeruginosa) was at least 16 µg/mL, the MIC (Escherichia coli) was at least 16 µg/mL and the MIC (Klebsiella aerogenes) was at least 16 µg/mL. The MIC (Staphylococcus aureus [7]) was 0.03 µg/mL (≈ 0.0764 µM), the MIC (Staphylococcus aureus [8]) was 0.5 µg/mL (≈ 1.27 µM) and the MIC (Klebsiella pneumoniae) was at least 16 µg/mL. The Activity [9] was under 1%, the MIC (Staphylococcus aureus [10]) was 0.5 µg/mL (≈ 1.27 µM) and the MBC (Staphylococcus aureus [11]) was 1 µg/mL (≈ 2.55 µM). It also gave an MIC [12] of 8 ng/mL (≈ 0.0204 µM), a PPB [13] of 99.6% and an MIC (Enterococcus faecalis [14]) of 128 µg/mL (≈ 326 µM). The MIC (Staphylococcus aureus [15]) was 0.06 µg/mL (≈ 0.153 µM), the MIC (Bacillus licheniformis) was 128 µg/mL (≈ 326 µM) and the MBC (Staphylococcus aureus [16]) was 0.5 µg/mL (≈ 1.27 µM). The Activity (Staphylococcus aureus [17]) was “<=500 CFU/ml” and the MIC (Enterococcus faecalis [18]) was over 128 µg/mL.
C#Cc1ccc(/C=C/c2nc3ccccc3c(=O)n2-c2cccc(C(=O)[O-])c2)cc1.[Na+] gave a concentration at 7 h [19] of 220 ng/mL, an AUClast (Mus musculus [20]) of 552 µg·min/mL and a Tmax (Mus musculus [21]) of 30 min. The solubility [22] was 1.5 mg/mL, the Cmax (Mus musculus [23]) was 2.7 µg/mL and the “T>MIC” value (Mus musculus [24]) was 30 h. For the same molecule, the Vd (Mus musculus [25]) was 3.58 L/kg, the F (Mus musculus [26]) was 37% and the concentration at 7 h [27] was 2430 ng/mL. The CL (Mus musculus [28]) was under 10%, the AUC (Mus musculus [29]) was 1570 µg·min/mL and the “beta t1/2” value (Mus musculus [30]) was 6.5 h. The AUC (Mus musculus [31]) was 582 µg·min/mL, the “beta t1/2” value (Mus musculus [32]) was 6.6 h and the “T>MIC” value (Mus musculus [33]) was 24 h.
